In brackets after ≈: the same amount, converted by molar mass. Activity calls are given as the source filed them. No cut-off for these calls is given here.
What was measured:
Salmonella typhimurium [1] = test: Antibacterial activity against Salmonella typhimurium ATCC 14028 after overnight incubation by microbroth dilution method; assay type: functional, Salmonella enterica subsp. enterica serovar Typhimurium; details: Salmonella enterica
[2] = Inhibition of Bacillus pasteurii urease using urea as substrate measured after 20 mins by phenol reagent based assay; design: species or system Sporosarcina pasteurii
Summary of the method: (§1)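 Indophenol method. Enzyme incubated with compound in buffer containing 100 mM urea at 30 °C for 20 min. Phenol reagent (1% w/v phenol, 0.005% w/v sodium nitroprusside) then alkali reagent (0.5% w/v NaOH, 0.1% v/v […]) added. Absorbance read at 630 nm as change per min. Thiourea was the reference inhibitor.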

Bacillus spizizenii = test: Antibacterial activity against Bacillus subtilis ATCC 6633 after overnight incubation by microbroth dilution method; assay type: functional
Summary of the method: (§2)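 Strains grown on nutrient agar, 37°C, 24 h. Inoculum from colony in nutrient broth, 24 h at 37°C, adjusted to McFarland 0.5, about 5 × 10^4 CFU/ml per well. DMSO stocks (4 mg/mL) serially diluted in nutrient broth to final 256 to 0.16 µg/mL. Incubated overnight at 37°C. MIC90 is the lowest concentration inhibiting growth. DMSO 1% final as negative control. Run in triplicate.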

Pseudomonas aeruginosa = test: Antibacterial activity against Pseudomonas aeruginosa ATCC 15442 after overnight incubation by microbroth dilution method; assay type: functional; summary of the method: as §2
Staphylococcus aureus = test: Antibacterial activity against Staphylococcus aureus ATCC 6538 after overnight incubation by microbroth dilution method; assay type: functional; summary of the method: as §2
Escherichia coli = test: Antibacterial activity against Escherichia coli ATCC 25922 after overnight incubation by microbroth dilution method; assay type: functional; summary of the method: as §2
Salmonella typhimurium [3] = details: Salmonella enterica subsp. enterica serovar Typhimurium; ATCC 14028
Sporosarcina pasteurii = test: Inhibition of Bacillus pasteurii urease using urea as substrate measured after 20 mins by phenol reagent based assay relative to control; summary of the method: as §1

MIC90 (Salmonella typhimurium [1])	IC50 [2]	MIC90 (Bacillus spizizenii)	MIC90 (Pseudomonas aeruginosa)	MIC90 (Staphylococcus aureus)	MIC90 (Escherichia coli)	MIC90 (Salmonella typhimurium [3])	inhibition (Sporosarcina pasteurii)	Compound
53.2 µM (≈ 32 µg/mL)	12 µM	213 µM (≈ 128 µg/mL)	53.2 µM (≈ 32 µg/mL)	213 µM (≈ 128 µg/mL)	53.2 µM (≈ 32 µg/mL)			COc1nc(Nc2nc(N)ncc2Cc2cc(OC)c(OC)c(OC)c2)nc(OC(=O)C(N)Cc2c[nH]c3ccccc23)n1 (configuration not stated)
56.8 µM (≈ 32 µg/mL)	13.8 µM	228 µM (≈ 128 µg/mL)	28.4 µM (≈ 16 µg/mL)	303 µM (≈ 171 µg/mL)	47.3 µM (≈ 26.6 µg/mL)			COc1nc(Nc2nc(N)ncc2Cc2cc(OC)c(OC)c(OC)c2)nc(OC(=O)C(N)Cc2ccccc2)n1 (configuration not stated)
82.8 µM (≈ 42.6 µg/mL)	19.3 µM	124 µM (≈ 64 µg/mL)	51.7 µM (≈ 26.6 µg/mL)	166 µM (≈ 85.3 µg/mL)	62.2 µM (≈ 32 µg/mL)			COc1nc(Nc2nc(N)ncc2Cc2cc(OC)c(OC)c(OC)c2)nc(OC(=O)C(N)C(C)C)n1 (configuration not stated)
97.4 µM (≈ 42.6 µg/mL)	31.3 µM	244 µM (≈ 107 µg/mL)	73.1 µM (≈ 32 µg/mL)	244 µM (≈ 107 µg/mL)	73.1 µM (≈ 32 µg/mL)			COc1cc(Cc2cnc(N)nc2NC(=O)C(N)Cc2ccccc2)cc(OC)c1OC (configuration not stated)
219 µM (≈ 85.3 µg/mL)	52.4 µM	68.3 µM (≈ 26.6 µg/mL)	137 µM (≈ 53.3 µg/mL)	82.2 µM (≈ 32 µg/mL)	164 µM (≈ 64 µg/mL)			COc1cc(Cc2cnc(N)nc2NC(=O)C(N)C(C)C)cc(OC)c1OC (configuration not stated)
55.8 µM (≈ 26.6 µg/mL)	35.1 µM	224 µM (≈ 107 µg/mL)	67.1 µM (≈ 32 µg/mL)	134 µM (≈ 64 µg/mL)	67.1 µM (≈ 32 µg/mL)			COc1cc(Cc2cnc(N)nc2NC(=O)C(N)Cc2c[nH]c3ccccc23)cc(OC)c1OC (configuration not stated)
				22.7 µM (≈ 6.59 µg/mL)	55.1 µM (≈ 16 µg/mL)			COc1cc(Cc2cnc(N)nc2N)cc(OC)c1OC [TRIMETHOPRIM]
7.3 µM (≈ 4 µg/mL)	8.33 µM	19.3 µM (≈ 10.6 µg/mL)	6 µM (≈ 3.29 µg/mL)	12 µM (≈ 6.58 µg/mL)	3.6 µM (≈ 1.97 µg/mL)			COc1nc(OC(=O)C(N)Cc2ccccc2)nc(Oc2c(OC)cc(Cc3cnc(N)nc3N)cc2OC)n1 (configuration not stated)
2.3 µM (≈ 1.35 µg/mL)	11.5 µM	6.8 µM (≈ 4 µg/mL)	1.4 µM (≈ 0.823 µg/mL)	3.4 µM (≈ 2 µg/mL)	1.1 µM (≈ 0.646 µg/mL)			COc1nc(OC(=O)C(N)Cc2c[nH]c3ccccc23)nc(Oc2c(OC)cc(Cc3cnc(N)nc3N)cc2OC)n1 (configuration not stated)
15.9 µM (≈ 7.96 µg/mL)	6.23 µM	7.9 µM (≈ 3.95 µg/mL)	6.6 µM (≈ 3.3 µg/mL)	10.6 µM (≈ 5.31 µg/mL)	6.6 µM (≈ 3.3 µg/mL)			COc1nc(OC(=O)C(N)C(C)C)nc(Oc2c(OC)cc(Cc3cnc(N)nc3N)cc2OC)n1 (configuration not stated)

The next lines start with the compound.

Compound	MIC90 (Salmonella typhimurium [1])	IC50 [2]	MIC90 (Bacillus spizizenii)	MIC90 (Pseudomonas aeruginosa)	MIC90 (Staphylococcus aureus)	MIC90 (Escherichia coli)	MIC90 (Salmonella typhimurium [3])	inhibition (Sporosarcina pasteurii)
Cc1ncc([N+](=O)[O-])n1CCOC(=O)C(N)Cc1ccccc1 (configuration not stated)	201 µM (≈ 64 µg/mL)	27.4 µM	83.6 µM (≈ 26.6 µg/mL)	268 µM (≈ 85.3 µg/mL)	50.3 µM (≈ 16 µg/mL)	201 µM (≈ 64 µg/mL)		
COc1nc(OCCn2c([N+](=O)[O-])cnc2C)nc(OC(=O)C(N)Cc2c[nH]c3ccccc23)n1 (configuration not stated)	6.8 µM (≈ 3.28 µg/mL)	16.3 µM	13 µM (≈ 6.27 µg/mL)	4 µM (≈ 1.93 µg/mL)	16.5 µM (≈ 7.96 µg/mL)	2 µM (≈ 0.965 µg/mL)		
NNC(=O)c1ccncc1			inactive	inactive	inactive	inactive	inactive	
Cc1ncc([N+](=O)[O-])n1CCOC(=O)C(N)C(C)C (configuration not stated)	632 µM (≈ 171 µg/mL)	29.5 µM	158 µM (≈ 42.7 µg/mL)	474 µM (≈ 128 µg/mL)	118 µM (≈ 32 µg/mL)	473 µM (≈ 128 µg/mL)		
COc1nc(NNC(=O)c2ccncc2)nc(OC(=O)C(N)Cc2c[nH]c3ccccc23)n1 (configuration not stated)	36 µM (≈ 16.1 µg/mL)	37.3 µM	71 µM (≈ 31.8 µg/mL)	60 µM (≈ 26.9 µg/mL)	47.5 µM (≈ 21.3 µg/mL)	36 µM (≈ 16.1 µg/mL)		
NC(N)=S [THIOUREA]		21 µM						
COc1nc(NNC(=O)c2ccncc2)nc(OC(=O)C(N)Cc2ccccc2)n1 (configuration not stated)	78 µM (≈ 31.9 µg/mL)	31 µM	156 µM (≈ 63.9 µg/mL)	65 µM (≈ 26.6 µg/mL)	104 µM (≈ 42.6 µg/mL)	52 µM (≈ 21.3 µg/mL)		
NC(Cc1ccccc1)C(=O)NNC(=O)c1ccncc1 (configuration not stated)		21.1 µM	inactive	inactive	inactive	inactive	inactive	
Cc1ncc([N+](=O)[O-])n1CCO			inactive	inactive	inactive	inactive		13%
Cc1ncc([N+](=O)[O-])n1CCOC(=O)C(N)Cc1c[nH]c2ccccc12 (configuration not stated)	89.5 µM (≈ 32 µg/mL)	13.6 µM	239 µM (≈ 85.4 µg/mL)	119 µM (≈ 42.6 µg/mL)	179 µM (≈ 64 µg/mL)	74.4 µM (≈ 26.6 µg/mL)		
COc1nc(NNC(=O)c2ccncc2)nc(OC(=O)C(N)C(C)C)n1 (configuration not stated)	74 µM (≈ 26.7 µg/mL)	29.3 µM	177 µM (≈ 64 µg/mL)	74 µM (≈ 26.7 µg/mL)	118 µM (≈ 42.6 µg/mL)	59 µM (≈ 21.3 µg/mL)		
CC[C@H]1OC(=O)[C@H](C)[C@@H](O[C@H]2C[C@@](C)(OC)[C@@H](O)[C@H](C)O2)[C@H](C)[C@@H](O[C@@H]2O[C@H](C)C[C@H](N(C)C)[C@H]2O)[C@](C)(O)C[C@@H](C)/C(=N\OCOCCOC)[C@H](C)[C@@H](O)[C@]1(C)O [ROXITHROMYCIN]			0.6 µM (≈ 0.502 µg/mL)	0.3 µM (≈ 0.251 µg/mL)	0.6 µM (≈ 0.502 µg/mL)	0.6 µM (≈ 0.502 µg/mL)		
COc1nc(OCCn2c([N+](=O)[O-])cnc2C)nc(OC(=O)C(N)Cc2ccccc2)n1 (configuration not stated)	18 µM (≈ 7.98 µg/mL)	11.4 µM	18 µM (≈ 7.98 µg/mL)	9 µM (≈ 3.99 µg/mL)	24 µM (≈ 10.6 µg/mL)	7.4 µM (≈ 3.28 µg/mL)		
NC(Cc1c[nH]c2ccccc12)C(=O)NNC(=O)c1ccncc1 (configuration not stated)	792 µM (≈ 256 µg/mL)	37 µM	98.9 µM (≈ 32 µg/mL)	660 µM (≈ 213 µg/mL)	98.9 µM (≈ 32 µg/mL)	528 µM (≈ 171 µg/mL)		
O=C(O)c1cn(C2CC2)c2cc(N3CCNCC3)c(F)cc2c1=O [CIPROFLOXACIN]			30.2 µM (≈ 10 µg/mL)	30.2 µM (≈ 10 µg/mL)	30.2 µM (≈ 10 µg/mL)	30.2 µM (≈ 10 µg/mL)		
CC(C)C(N)C(=O)NNC(=O)c1ccncc1 (configuration not stated)		48.6 µM	inactive	inactive	inactive	inactive	inactive	
COc1nc(OCCn2c([N+](=O)[O-])cnc2C)nc(OC(=O)C(N)C(C)C)n1 (configuration not stated)	81 µM (≈ 32 µg/mL)	19.5 µM	81 µM (≈ 32 µg/mL)	54 µM (≈ 21.4 µg/mL)	81 µM (≈ 32 µg/mL)	67.3 µM (≈ 26.6 µg/mL)		

Reference: ChEMBL document CHEMBL4251638, “Amino acid conjugated antimicrobial drugs: Synthesis, lipophilicity- activity relationship, antibacterial and urease inhibition activity” (Eur J Med Chem, 2018)
